# Reference: ChEMBL document CHEMBL2157983 (Bioorg Med Chem Lett, 2011)
# Legend:
# [1] = system: Escherichia coli; assay: Activity of Escherichia coli nitroreductase nfsB assessed as NADH oxidation per mg of protein
# How it was run: (§1)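 Substrate activity reported as the initial velocity of NADH oxidation (nmol/min/mg) with either E. coli nfsB or T. brucei nitroreductase (TbNTR). The reaction was followed by the change in absorbance at 340 nm.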
# [2] = system: V79; assay: Antiproliferative activity against Chinese hamster V79 cells assessed as reduction in cell number after 72 hrs; format: cell-based; details: Cricetulus griseus, V79, 72 h
# How it was run: (§2)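 V79 cells carrying vector only served as the control line. The NTR+ line carried a bicistronic construct encoding E. coli nfsB with a puromycin selection marker. Cells were exposed to drug for 72 h. […] The ratio is IC50 in NTR− cells divided by IC50 in NTR+ cells.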
# [3] = system: V79; assay: Antiproliferative activity against Chinese hamster V79 cells transfected with Escherichia coli nitroreductase nfsB assessed as reduction in cell number after 72 hrs; format: functional, cell-based; details: Cricetulus griseus, V79, 72 h; how it was run: as §2
# [4] = system: V79; assay: Ratio of IC50 for Chinese hamster V79 cells to IC50 for Chinese hamster V79 cells transfected with Escherichia coli nitroreductase nfsB; set-up: species or system Cricetulus griseus; how it was run: as §2
# [5] = system: SK-OV-3; assay: Antiproliferative activity against human SKOV3 cells after 18 hrs assessed as reduction in cell number; format: functional, cell-based; details: SK-OV-3, 18 h
# How it was run: (§3)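 Untransfected parental SKOV3 cells were compared with SKOV3 cells expressing E. coli nfsB. Drug exposure lasted 18 h. […] The ratio is IC50 in NTR− cells divided by IC50 in NTR+ cells.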
# [6] = system: SK-OV-3; assay: Antiproliferative activity against human SKOV3 cells transfected with Escherichia coli nitroreductase nfsB assessed as reduction in cell number after 18 hrs; format: functional, cell-based; details: SK-OV-3, 18 h; how it was run: as §3
# [7] = system: SK-OV-3; assay: Ratio of IC50 for human SKOV3 cells to IC50 for human SKOV3 cells transfected with Escherichia coli nitroreductase nfsB; format: functional; how it was run: as §3
# [8] = system: Trypanosoma brucei; assay: Activity of Trypanosoma brucei NTR assessed as NADH oxidation per mg of protein; how it was run: as §1
# [9] = system: Trypanosoma brucei; assay: Trypanocidal activity against of Trypanosoma brucei bloodstream trypomastigote forms assessed as inhibition of parasite growth; format: functional, organism-based
# [10] = system: Leishmania major; assay: Trypanocidal activity against Leishmania major promastigote forms infected in sandfly gut assessed as inhibition of parasite growth; format: functional, organism-based
# [11] = system: SK-OV-3; assay: Antiproliferative activity against human SKOV3 cells with mixed population of 25% NTR(+) cells and 75% NTR(-) cells assessed as bystander effect by measuring mixed population of NTR(+) and NTR (-) cells to produce an IC50 midway on log scale between those in either NTR(+) or NTR(-) cells alone after 18 hrs; format: functional
# How it was run: (§4)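 Drug exposure lasted 18 h. BE50 is the percentage of NTR+ cells in the mix needed to give an IC50 at the log-scale (geometric) midpoint between the IC50s of pure NTR+ and pure NTR− cultures.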
# [12] = system: SK-OV-3; assay: Antiproliferative activity against human SKOV3 cells with mixed population of 25% NTR(+) cells and 75% NTR(-) cells assessed as reduction in cell number after 18 hrs; format: functional, cell-based; details: SK-OV-3, 18 h; how it was run: as §4
# [13] = system: Trypanosoma brucei; assay: Ratio of 4-nitrobenzyl phosphoramide mustard IC50 to compound IC50 for Trypanosoma brucei bloodstream trypomastigote forms; format: functional
Structure (SMILES),Activity [1],IC50 [2],IC50 [3],Ratio IC50 [4],IC50 [5],IC50 [6],Ratio IC50 [7],Activity [8],IC50 [9],IC50 [10],Activity [11],IC50 [12],Ratio IC50 [13]
C[C@@H](OP(N)(=O)N(CCCl)CCCl)c1ccc([N+](=O)[O-])cc1 (some centres undefined),1400 nmol/min,57 µM,0.002 µM,28500,> 1000 µM,0.28 µM,>3500,34 nmol/min,> 10 µM,> 30 µM,,,
NP(=O)(OCc1ccc([N+](=O)[O-])cc1)N(CCCl)CCCl (centres undefined),1280 nmol/min,59 µM,0.0008 µM,73750,943 µM,0.099 µM,9520,246 nmol/min,> 10 µM,> 30 µM,5.6%,0.98 µM,
COc1cc([N+](=O)[O-])ccc1COP(N)(=O)N(CCCl)CCCl (centres undefined),6980 nmol/min,41 µM,0.0005 µM,82000,,,,239 nmol/min,> 10 µM,15.6 µM,,,
NC(=O)c1cc(COP(N)(=O)N(CCCl)CCCl)ccc1[N+](=O)[O-] (centres undefined),211 nmol/min,> 100 µM,0.03 µM,>3330,> 1000 µM,6.75 µM,>150,,,,,,
NP(=O)(OCc1ccc([N+](=O)[O-])cc1)N(CCBr)CCBr (centres undefined),,6 µM,0.0001 µM,60000,1100 µM,0.09 µM,12244,,,,,,
NP(=O)(OCc1ccc([N+](=O)[O-])cc1C(F)(F)F)N(CCCl)CCCl (centres undefined),,50 µM,0.004 µM,12500,172 µM,0.31 µM,570,,7.97 µM,5.88 µM,2.8%,1.01 µM,
NP(=O)(OCc1ccc([N+](=O)[O-])c(F)c1)N(CCCl)CCCl (centres undefined),,48 µM,0.003 µM,16000,246 µM,0.21 µM,1200,1120 nmol/min,> 10 µM,9.05 µM,4.2%,0.48 µM,
Cc1cc(COP(N)(=O)N(CCCl)CCCl)ccc1[N+](=O)[O-] (centres undefined),894 nmol/min,48 µM,0.003 µM,16000,477 µM,0.45 µM,1060,158 nmol/min,> 10 µM,> 30 µM,,,
NP(=O)(OCc1ccccc1[N+](=O)[O-])N(CCCl)CCCl (centres undefined),256 nmol/min,> 100 µM,0.18 µM,>556,> 1000 µM,5.23 µM,>190,19 nmol/min,> 10 µM,> 30 µM,,,
COC(=O)c1cc(COP(N)(=O)N(CCCl)CCCl)ccc1[N+](=O)[O-] (centres undefined),167 nmol/min,69 µM,0.1 µM,690,435 µM,0.43 µM,1000,,,,,,
C[C@H](OP(N)(=O)N(CCCl)CCCl)c1ccc([N+](=O)[O-])cc1 (some centres undefined),916 nmol/min,65 µM,0.002 µM,32500,> 1000 µM,0.49 µM,>2000,52 nmol/min,> 10 µM,> 30 µM,,,
NP(=O)(OCc1cccc([N+](=O)[O-])c1)N(CCCl)CCCl (centres undefined),683 nmol/min,> 100 µM,0.26 µM,>385,947 µM,55 µM,17,369 nmol/min,> 10 µM,> 30 µM,,,
NP(=O)(OCc1ccc([N+](=O)[O-])cc1Cl)N(CCCl)CCCl (centres undefined),,26 µM,0.002 µM,13100,140 µM,0.12 µM,1120,,9.14 µM,3.1 µM,3.2%,0.54 µM,425
NP(=O)(OCc1c(F)cc([N+](=O)[O-])cc1F)N(CCCl)CCCl (centres undefined),,17 µM,0.0008 µM,20880,257 µM,0.17 µM,1520,1450 nmol/min,0.99 µM,1.29 µM,9.2%,1.37 µM,485
NC(=O)c1cc([N+](=O)[O-])ccc1COP(N)(=O)N(CCCl)CCCl (centres undefined),,> 100 µM,0.04 µM,>2500,> 100 µM,0.8 µM,>125,,,,,,
NC(=O)Cc1cc([N+](=O)[O-])ccc1COP(N)(=O)N(CCCl)CCCl (centres undefined),,> 100 µM,0.05 µM,>2000,> 100 µM,1.1 µM,>90,,,,,,
NP(=O)(OCc1ccc([N+](=O)[O-])cn1)N(CCCl)CCCl (centres undefined),,75 µM,0.009 µM,8333,,,,,,8.3 µM,,,
NP(=O)(OCc1ccc([N+](=O)[O-])cc1F)N(CCCl)CCCl (centres undefined),,49 µM,0.0004 µM,122750,266 µM,0.08 µM,3290,,9.54 µM,4.72 µM,3.9%,0.37 µM,
COc1cc(COP(N)(=O)N(CCCl)CCCl)ccc1[N+](=O)[O-] (centres undefined),2440 nmol/min,48 µM,0.003 µM,16000,641 µM,0.44 µM,1460,0 nmol/min,> 10 µM,> 30 µM,,,
